Laboratory results as given in ChEMBL document CHEMBL1135354, “Synthesis and activity of a novel class of tribasic macrocyclic antibiotics: the triamilides” (2002).
In brackets after ≈: the same amount, converted by molar mass.

Assays:
Assay type in all cases: functional
Escherichia coli = experiment: In vitro minimum inhibitory concentration required to inhibit growth of Escherichia coli.
Summary of the method: (§1)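 Broth microdilution per NCCLS; E. coli 51A0150 (poultry lung) and P. multocida 59A0067 (turkey). Overnight BHI plate colonies suspended in saline to OD625 0.09 (0.5 McFarland), diluted 1:100 in BHI broth; final ~5×10^5 cfu/mL against 2-fold serial dilutions in BHI broth.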

Pasteurella multocida [1] = experiment: Effective dose required to inhibit Pasteurella multocida infection model in mouse by subcutaneous administration
Summary of the method: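 Mice infected intranasally with P. multocida (respiratory disease model); drug given subcutaneously 0.5 h post-infection at 5–80 mg/kg. ED50 derived from number of surviving mice 4 days after infection.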

Pasteurella multocida [2] = experiment: Minimum inhibitory concentration required to inhibit growth of Pasteurella multocida in vitro by microdilution method.; summary of the method: as §1
[3] = Pasteurella multocida, sc, read-out: ED50
[4] = Pasteurella multocida, read-out: MIC

CCCCNC[C@@]1(O)[C@H](C)O[C@@H](O[C@H]2[C@H](C)[C@@H](O[C@@H]3O[C@H](C)C[C@H](N(C)C)[C@H]3O)[C@](C)(O)C[C@@H](C)CN[C@H](C)[C@@H](O)[C@](C)(O)[C@@H](CC)OC(=O)[C@@H]2C)C[C@@]1(C)OC
MIC (Escherichia coli; Escherichia coli): 0.39 µg/mL (≈ 0.476 µM)
ED50 (Pasteurella multocida [1]; [3]): 23 mg/kg
MIC (Pasteurella multocida [2]; [4]): < 0.1 µg/mL

CC[C@H]1OC(=O)[C@H](C)[C@@H](O[C@H]2C[C@@](C)(OC)[C@@](O)(CN3CCOCC3)[C@H](C)O2)[C@H](C)[C@@H](O[C@@H]2O[C@H](C)C[C@H](N(C)C)[C@H]2O)[C@](C)(O)C[C@@H](C)CN[C@H](C)[C@@H](O)[C@]1(C)O
MIC (Escherichia coli; Escherichia coli): 3.13 µg/mL (≈ 3.75 µM)
ED50 (Pasteurella multocida [1]; [3]): 49 mg/kg
MIC (Pasteurella multocida [2]; [4]): 0.2 µg/mL (≈ 0.24 µM)

CC[C@H]1OC(=O)[C@H](C)[C@@H](O[C@H]2C[C@@](C)(OC)[C@@](O)(CN(C)CC)[C@H](C)O2)[C@H](C)[C@@H](O[C@@H]2O[C@H](C)C[C@H](N(C)C)[C@H]2O)[C@](C)(O)C[C@@H](C)CN[C@H](C)[C@@H](O)[C@]1(C)O (stereo in doubt; 10g)
MIC (Escherichia coli; Escherichia coli): 0.39 µg/mL (≈ 0.484 µM)
ED50 (Pasteurella multocida [1]; [3]): < 5 mg/kg
MIC (Pasteurella multocida [2]): 0.1 µg/mL (≈ 0.124 µM)

CC[C@H]1OC(=O)[C@H](C)[C@@H](O[C@H]2C[C@@](C)(OC)[C@@](O)(CN(C)CC)[C@H](C)O2)[C@H](C)[C@@H](O[C@@H]2O[C@H](C)C[C@H](N(C)C)[C@H]2O)[C@](C)(O)C[C@@H](C)CN[C@H](C)[C@@H](O)[C@]1(C)O (stereo in doubt; 8i)
MIC (Escherichia coli): 0.78 µg/mL (≈ 0.968 µM)
ED50 (Pasteurella multocida [1]): 7.2 mg/kg
MIC (Pasteurella multocida [2]): < 0.1 µg/mL

CC[C@H]1OC(=O)[C@H](C)[C@@H](O[C@H]2C[C@@](C)(OC)[C@](O)(CNC3CC3)[C@H](C)O2)[C@H](C)[C@@H](O[C@@H]2O[C@H](C)C[C@H](N(C)C)[C@H]2O)[C@](C)(O)C[C@@H](C)CN[C@H](C)[C@@H](O)[C@]1(C)O
MIC (Escherichia coli; Escherichia coli): 0.78 µg/mL (≈ 0.97 µM)
ED50 (Pasteurella multocida [1]; [3]): 15 mg/kg
MIC (Pasteurella multocida [2]; [4]): 0.1 µg/mL (≈ 0.124 µM)

CC[C@H]1OC(=O)[C@H](C)[C@@H](O[C@H]2C[C@@](C)(OC)[C@@](O)(Cn3ccnn3)[C@H](C)O2)[C@H](C)[C@@H](O[C@@H]2O[C@H](C)C[C@H](N(C)C)[C@H]2O)[C@](C)(O)C[C@@H](C)CN[C@H](C)[C@@H](O)[C@]1(C)O
MIC (Escherichia coli; Escherichia coli): 0.78 µg/mL (≈ 0.956 µM)
ED50 (Pasteurella multocida [1]; [3]): 23 mg/kg
MIC (Pasteurella multocida [2]; [4]): 0.05 µg/mL (≈ 0.0613 µM)

CCCNC[C@@]1(O)[C@H](C)O[C@@H](O[C@H]2[C@H](C)[C@@H](O[C@@H]3O[C@H](C)C[C@H](N(C)C)[C@H]3O)[C@](C)(O)C[C@@H](C)CN[C@H](C)[C@@H](O)[C@](C)(O)[C@@H](CC)OC(=O)[C@@H]2C)C[C@@]1(C)OC
MIC (Escherichia coli; Escherichia coli): 0.39 µg/mL (≈ 0.484 µM)
ED50 (Pasteurella multocida [1]; [3]): 12 mg/kg
MIC (Pasteurella multocida [2]; [4]): 0.1 µg/mL (≈ 0.124 µM)

CC[C@H]1OC(=O)[C@H](C)[C@@H](O[C@H]2C[C@@](C)(OC)[C@@](O)(CSCCO)[C@H](C)O2)[C@H](C)[C@@H](O[C@@H]2O[C@H](C)C[C@H](N(C)C)[C@H]2O)[C@](C)(O)C[C@@H](C)CN[C@H](C)[C@@H](O)[C@]1(C)O
MIC (Escherichia coli; Escherichia coli): 1.56 µg/mL (≈ 1.89 µM)
ED50 (Pasteurella multocida [1]; [3]): 51 mg/kg
MIC (Pasteurella multocida [2]; [4]): 0.2 µg/mL (≈ 0.242 µM)

CC[C@H]1OC(=O)[C@H](C)[C@@H](O[C@H]2C[C@@](C)(OC)[C@@](O)(CNCCOC)[C@H](C)O2)[C@H](C)[C@@H](O[C@@H]2O[C@H](C)C[C@H](N(C)C)[C@H]2O)[C@](C)(O)C[C@@H](C)CN[C@H](C)[C@@H](O)[C@]1(C)O
MIC (Escherichia coli; Escherichia coli): 0.78 µg/mL (≈ 0.949 µM)
ED50 (Pasteurella multocida [1]; [3]): 9.5 mg/kg
MIC (Pasteurella multocida [2]; [4]): < 0.1 µg/mL

CC[C@H]1OC(=O)[C@H](C)[C@@H](O[C@H]2C[C@@](C)(OC)[C@@](O)(CN3CCCCC3)[C@H](C)O2)[C@H](C)[C@@H](O[C@@H]2O[C@H](C)C[C@H](N(C)C)[C@H]2O)[C@](C)(O)C[C@@H](C)CN[C@H](C)[C@@H](O)[C@]1(C)O
MIC (Escherichia coli; Escherichia coli): 0.39 µg/mL (≈ 0.469 µM)
ED50 (Pasteurella multocida [1]; [3]): 40 mg/kg
MIC (Pasteurella multocida [2]; [4]): < 0.1 µg/mL

CC[C@H]1OC(=O)[C@H](C)[C@@H](O[C@H]2C[C@@](C)(OC)[C@@](O)(CNC(C)(C)C)[C@H](C)O2)[C@H](C)[C@@H](O[C@@H]2O[C@H](C)C[C@H](N(C)C)[C@H]2O)[C@](C)(O)C[C@@H](C)CN[C@H](C)[C@@H](O)[C@]1(C)O
MIC (Escherichia coli; Escherichia coli): 0.39 µg/mL (≈ 0.476 µM)
ED50 (Pasteurella multocida [1]; [3]): 14 mg/kg
MIC (Pasteurella multocida [2]; [4]): 0.1 µg/mL (≈ 0.122 µM)

CC[C@H]1OC(=O)[C@H](C)[C@@H](O[C@H]2C[C@@](C)(OC)[C@](O)(CSCCO)[C@H](C)O2)[C@H](C)[C@@H](O[C@@H]2O[C@H](C)C[C@H](N(C)C)[C@H]2O)[C@](C)(O)C[C@@H](C)CN[C@H](C)[C@@H](O)[C@]1(C)O
MIC (Escherichia coli; Escherichia coli): 25 µg/mL (≈ 30.3 µM)
ED50 (Pasteurella multocida [1]; [3]): > 40 mg/kg
MIC (Pasteurella multocida [2]; [4]): 0.39 µg/mL (≈ 0.473 µM)

CC[C@H]1OC(=O)[C@H](C)[C@@H](O[C@H]2C[C@@](C)(OC)[C@@](O)(CNC3CC3)[C@H](C)O2)[C@H](C)[C@@H](O[C@@H]2O[C@H](C)C[C@H](N(C)C)[C@H]2O)[C@](C)(O)C[C@@H](C)CN[C@H](C)[C@@H](O)[C@]1(C)O
MIC (Escherichia coli; Escherichia coli): 0.2 µg/mL (≈ 0.249 µM)
ED50 (Pasteurella multocida [1]; [3]): 20 mg/kg
MIC (Pasteurella multocida [2]; [4]): 0.05 µg/mL (≈ 0.0622 µM)

CC[C@H]1OC(=O)[C@H](C)[C@@H](O[C@H]2C[C@@](C)(OC)[C@](O)(CN)[C@H](C)O2)[C@H](C)[C@@H](O[C@@H]2O[C@H](C)C[C@H](N(C)C)[C@H]2O)[C@](C)(O)C[C@@H](C)CN[C@H](C)[C@@H](O)[C@]1(C)O
MIC (Escherichia coli; Escherichia coli): 6.25 µg/mL (≈ 8.18 µM)
MIC (Pasteurella multocida [2]; [4]): 0.39 µg/mL (≈ 0.51 µM)
